Assay outcomes as filed in PubChem.
Sampled rows, rich in hits. Any-hit rate of the full collection: about 2.6%.
OXTR potentiator – potentiates the human oxytocin receptor response. P30559. CHO-OTR cells, Fluo-8 calcium fluorescence, potentiator mode; 0% = oxytocin EC15, 100% = EC100. activation, % at 3 µM. 0.061% of 320,000 active;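 active means activation above that plate's cutoff, the mean activation of tested compounds plus 3 SD, cut at about 6.6% in these data, passing the limit was not always enough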
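Material: CHO-OTR cells, human receptor; compound dosing: single dose, 3.0 µM nominal final compound concentration; schedule: 6 min compound pre-incubation at room temperature, 100 s kinetic read; measured by: kinetic Fluo-8 calcium fluorescence; read-out basis: % activation vs EC15 and EC100 oxytocin; controls: EC15 oxytocin alone as 0%, 75 nM oxytocin as 100%; replicates: singlicate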
OX1R antag-1 – OX1R (human) antagonism. O43613. OX1R-expressing cells, FRET antagonist read-out. inhibition, % at 6.6 µM. 1.8% of 330,000 active. AID 485270; in the data active means inhibition mostly above about 38%, no sharp cut-off; inactive means mostly below about 40%
Target sequence (O43613 whole entry, looked up): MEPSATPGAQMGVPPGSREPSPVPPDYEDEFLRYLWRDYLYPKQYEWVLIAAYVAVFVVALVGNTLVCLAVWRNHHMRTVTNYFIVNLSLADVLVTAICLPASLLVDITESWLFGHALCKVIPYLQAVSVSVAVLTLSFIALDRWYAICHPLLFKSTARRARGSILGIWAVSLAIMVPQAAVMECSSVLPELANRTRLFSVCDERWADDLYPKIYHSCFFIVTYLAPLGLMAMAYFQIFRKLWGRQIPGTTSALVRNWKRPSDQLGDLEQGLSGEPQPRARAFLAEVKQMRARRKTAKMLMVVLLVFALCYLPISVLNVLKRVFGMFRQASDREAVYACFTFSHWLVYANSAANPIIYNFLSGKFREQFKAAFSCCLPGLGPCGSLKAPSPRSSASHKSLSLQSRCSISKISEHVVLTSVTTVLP
OX1R antag-2 – antagonists of human orexin 1 receptor. O43613. CHO/OX1R cells, Fluo-8 calcium fluorescence, orexin A. inhibition, % at 5 µM. 0.43% of 330,000 active. AID 434989;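 active means inhibition above its plate's threshold, mean inhibition of all tested compounds on the plate plus 3 SD, cut at about 37% in these data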
V1R ag counter – activates human V1a receptor in oxytocin agonist counter-screen; CHO-V1R cells, Fluo-8 calcium fluorescence, agonist mode; 0% DMSO, 100% 3 nM vasopressin; activation, % at 3 µM; 0.25% of 320,000 active; AID 2797;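 active means activation above the mean activation of all tested compounds plus 3 SD, per screening run, cut at about 20% in these data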;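 further: signal is peak over basal fluorescence ratio across a 100 second FLIPR read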
OXTR agonist – human OXTR agonism | P30559 | CHO-OTR cells, Fluo-8 calcium fluorescence; normalized: DMSO 0%, oxytocin 100% | activation, % at 3 µM | 0.32% of 320,000 active;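 active means activation above the mean of all tested compounds plus 3 SD, cutoff set per screening run, cut at about 20% in these data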;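 further: peak over basal fluorescence ratio from a 100 s FLIPR kinetic read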
CHO parental Ca – counter-screen for OX1R antagonists: effect in parental CHO cells. AID 463079. parental CHO-K1, ATP-induced calcium, Fluo-8 fluorescence. 0.63% of 330,000 active. inhibition, % at 5.6 µM;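 active means inhibition above that plate's mean sample inhibition plus 3 SD, cut at about 26% in these data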
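test system = CHO parental line | reagent = ATP stimulus | measured by = intracellular calcium via Fluo-8 no-wash fluorescent dye | control set = ATP and no-ATP DMSO wells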
Large screens that a line does not name were inactive.

C#CCn1c(S(=O)(=O)Cc2ccc(OC)cc2)nc(-c2ccccc2)c1-c1ccccc1	OX1R antag-1 57.6
C=CCn1c(C)cc(C(=O)CSc2nc3ccccc3c(=O)[nH]2)c1C	OX1R antag-1 61.1, OX1R antag-2 55.1, CHO parental Ca 55.3
OC(c1nc2ccccc2[nH]1)C(O)c1nc2ccccc2[nH]1 (stereo not given)	none
CC(C)[C@H](NC(=O)NC1CCCc2ccccc21)C(=O)O (stereo not given in full)	none
Cc1c(Cl)cccc1NC(=S)N1CCCN(Cc2ccc(F)cc2)C1	CHO parental Ca 33
CN(Cc1ccccc1)C(=O)c1ccc([N+](=O)[O-])o1	OX1R antag-1 53.6
CCCCCc1nc2c(C#N)c(-c3ccc(Cl)cc3)ccn2n1	none
Nc1n[nH]c(-c2ccc([N+](=O)[O-])cc2[N+](=O)[O-])n1	OX1R antag-1 67
CCc1ccc(CNC(=O)c2cc3c(C)nc4ccccc4c3o2)cc1	OX1R antag-1 79, CHO parental Ca 46
COCC1CCN(C(=O)C2CCC(=O)N(CCc3cccc(F)c3)C2)CC1 (stereo not given)	none
O=C1C2C(C(=O)N1/N=C/c1ccc(N3CCCCC3)o1)C1C=CC2C12CC2 (stereo not given)	none
CCc1nc(SCC(=O)c2ccc3c(c2)OCCO3)c2ccccc2n1	OX1R antag-1 58
COC(=O)CS(=O)(=O)c1nnc([C@H](Cc2ccccc2)NC(=O)OC(C)(C)C)o1	none
O=C(N/N=C/c1cc2c(cc1[N+](=O)[O-])OCO2)c1cccnc1	none
COc1ccc(C)cc1S(=O)(=O)N1CCCC(C(=O)N2CCN(c3ccccc3F)CC2)C1 (stereo not given)	none
O=C(Cn1cnc2cc([N+](=O)[O-])ccc2c1=O)NC1CCS(=O)(=O)C1 (stereo not given)	OX1R antag-1 63
CC(=O)c1c(C)[nH]c(C(=O)Nc2cccc(C(F)(F)F)c2)c1C	OX1R antag-1 70.3, OX1R antag-2 44.8, CHO parental Ca 37.4
Cn1c(=O)c(C(=O)CN2CC(=O)Nc3ccccc32)c(N)n(Cc2ccccc2)c1=O	none
COC(=O)c1ccc(Oc2nc(Nc3ccc(C)c(C)c3)nc(N(C)C)n2)cc1	OX1R antag-1 39
CC(C)[C@H](N)c1cn([C@@H](CC(N)=O)C(=O)N2CCNCC2)nn1	none
CCn1c(SCC(=O)c2ccc3ccccc3c2)nnc1-c1ccco1	OX1R antag-1 73.6
CC[C@]12c3[nH]c4cc(-c5ccco5)ccc4c3CCN1C(=O)[C@@H](CC(=O)NCc1ccc(OC)c(OC)c1)C[C@@H]2C(=O)N1CCN(C(=O)c2ccco2)CC1	none (no result: OXTR potentiator, V1R ag counter, OXTR agonist)
COc1ccc(CNc2ccc([N+](=O)[O-])cc2C)cc1	CHO parental Ca 37.9
CC1(c2ccc([N+](=O)[O-])cc2)Nc2ccccc2S1 (stereo not given)	none
COc1ccc(NC(=O)Cc2ccc(-c3ccccc3)cc2)cn1	CHO parental Ca 69
O=C(NNC(=O)c1ccc(F)c(S(=O)(=O)N2CCOCC2)c1)c1ccc(Br)cc1	none
CCc1ccc(C(=O)Cn2cnc3cc([N+](=O)[O-])ccc3c2=O)cc1	none
O=C(Nc1nccs1)c1ccc(-c2ccccc2Cl)o1	OX1R antag-1 59
COc1ccc(OC)c(CCNC(=O)CCC(=O)N2CCOc3ccc(C)cc32)c1	OX1R antag-1 39
O=C(Nc1ccc(Cl)cc1Cl)c1cc2ccccc2o1	none
O=C(O)CCCn1c(O)c(C=C2N=c3ccccc3=N2)sc1=S	none
CC1CCN(c2ccc3c(c2)S(=O)(=O)c2cccc(C(=O)NCc4cccc(F)c4)c2C3=O)CC1	V1R ag counter 38, OXTR agonist 50
COc1cc(/C=C/C(=O)c2ccc3c(c2)OCCO3)cc(Br)c1OCC(=O)N(C)C	none
NC(=O)NC(CC(=O)NCc1ccc2c(c1)OCO2)c1ccccc1Cl (stereo not given)	none
CCN(c1ccc(C)cc1C)S(=O)(=O)c1nnc(NC(=O)C(C)(C)C)s1	none
CCN(C(=O)COC(=O)c1ccc([N+](=O)[O-])o1)C1CCCCC1	OX1R antag-1 29
COCCOC1CCN(C(=O)c2cc(COc3ccc(F)cc3F)on2)CC1	none
Cc1ccccc1OCC(=O)N(Cc1nc(-c2ccccc2)no1)C(C)C	OX1R antag-1 61.7
